The results in this text go back to ChEMBL document CHEMBL3399922, “3-Oxoisoxazole-2(3H)-carboxamides and isoxazol-3-yl carbamates: Resistance-breaking acetylcholinesterase inhibitors targeting the malaria mosquito, Anopheles gambiae” (Bioorg Med Chem, 2015).

The test system of assay [1] is Anopheles gambiae. Briefly: Tarsal contact toxicity in Anopheles gambiae G3 (MRA-112) assessed as mortality measured at 1000 ug/mL at 24 hrs by filter paper assay. It counts as functional. The gist of the method: (§1)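 Non-blood-fed adult females, 3–5 days old, followed a modified 2006 WHO tube assay. Filter papers (15 × 12 cm) were treated with ethanolic carbamate and dried overnight. Mosquitoes were exposed 1 h, then given 10% sugar water, at 24 ± 1 °C and 75% RH; mortality was read at 24 h. G3 used 20-25/batch in triplicate and Akron 10-15 in duplicate. LC50 was from probit analysis of typically 5-8 concentrations.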

For assay [2], the system named is Anopheles gambiae. Briefly: Tarsal contact toxicity in Anopheles gambiae G3 (MRA-112) assessed as mortality measured at 24 hrs by filter paper assay. The class given is functional. The method, boiled down: as §1
Assay [3] relates to Anopheles gambiae. Briefly: Tarsal contact toxicity in Anopheles gambiae Akron (MRA-913) assessed as mortality measured at 24 hrs by filter paper assay. It counts as functional. The gist of the method: as §1
A short description of assay [4]: Inhibition of recombinant wild-type Anopheles gambiae AChE compound incubated for up to 6 min at approximately 1 min interval. The arrangement: unit not given here. The method, boiled down:
(§2)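 Recombinant AgAChE enzymes were incubated with typically five inhibitor concentrations plus an inhibitor-free control. Residual activity v/v0 was read by Ellman assay against a time-matched control, at 23 ± 1°C, pH 7.7, 0.1% (v/v) DMSO. kobs is the slope of ln(v/v0) vs time, from at least two experiments. ki is the slope of kobs vs [I] in the linear, non-saturating range. Duplicate wells.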

The nature of assay [5]: Inhibition of recombinant Anopheles gambiae AChE G119S mutant compound incubated for up to 60 mins at approximately 10 mins interval. The arrangement: unit not given here. The gist of the method: as §2
A further assay addresses Acetylcholinesterase (Homo sapiens, UniProt P22303). Briefly: Inhibition of recombinant human AChE. On the set-up: unit not given here.
The subject of assay [6] is Anopheles gambiae. Briefly: Tarsal contact toxicity in Anopheles gambiae Akron (MRA-913) assessed as mortality measured at 1000 ug/mL at 24 hrs by filter paper assay. It counts as functional. The method, boiled down:
as §1

The test system of assay [7] is Anopheles gambiae. The assay can be described thus: Tarsal contact toxicity in Anopheles gambiae Akron (MRA-913) assessed as mortality measured at 200 ug/mL at 24 hrs by filter paper assay. The class given is functional. The gist of the method: as §1

Converted amounts (≈) assume the structure as drawn.

Chain of Acetylcholinesterase (P22303 whole entry): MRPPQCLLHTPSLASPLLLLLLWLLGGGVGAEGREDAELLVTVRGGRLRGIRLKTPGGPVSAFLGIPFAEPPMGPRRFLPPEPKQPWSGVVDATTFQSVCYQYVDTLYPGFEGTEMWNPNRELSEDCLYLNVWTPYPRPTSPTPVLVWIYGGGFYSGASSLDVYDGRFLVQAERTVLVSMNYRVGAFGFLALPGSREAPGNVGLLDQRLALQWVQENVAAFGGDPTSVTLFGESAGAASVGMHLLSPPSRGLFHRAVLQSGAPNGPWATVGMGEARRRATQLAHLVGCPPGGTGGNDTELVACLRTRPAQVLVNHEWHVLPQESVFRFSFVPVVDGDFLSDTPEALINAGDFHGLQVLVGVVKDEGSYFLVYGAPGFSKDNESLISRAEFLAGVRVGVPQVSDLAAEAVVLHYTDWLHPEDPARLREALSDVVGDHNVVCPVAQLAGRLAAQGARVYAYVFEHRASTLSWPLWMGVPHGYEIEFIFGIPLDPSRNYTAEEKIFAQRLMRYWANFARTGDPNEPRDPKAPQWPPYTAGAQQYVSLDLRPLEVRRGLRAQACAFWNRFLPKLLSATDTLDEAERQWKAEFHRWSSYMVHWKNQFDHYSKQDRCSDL

With `CCCC(C)c1cc(=O)n(C(=O)N(CC)CC)o1` (stereo not drawn), in the assay with Anopheles gambiae [1], the mortality at 1000 µg/mL was 15%.
As for `CNC(=O)Oc1cccc2c1OC(C)(C)C2` [CARBOFURAN], the values for the LC50 in the assay on Anopheles gambiae [2] and with Anopheles gambiae [3] were 16 µg/mL (≈ 72.3 µM) and more than 5000 µg/mL, respectively.
On to `CN(C)C(=O)Oc1cc(CCC2CCCC2)on1`, for which, in the assay on Anopheles gambiae [2], the LC50 amounted to 674 µg/mL (≈ 2670 µM). Moreover, the figures for the Ki (in assay [4]; in assay [5]; at Acetylcholinesterase) were 0.6, 0.12 and 13.1, respectively.
Consider `CCC(C)Cc1cc(OC(=O)N(C)C)no1` (stereo not drawn), for which the mortality at 1000 µg/mL in the assay with Anopheles gambiae [1] is 30%.
Consider `CN(C)C(=O)n1oc(C2CC2)cc1=O`, for which the LC50 in the assay on Anopheles gambiae [2] was 278 µg/mL (≈ 1420 µM). In addition, the mortality at 1000 µg/mL with Anopheles gambiae [6] amounted to 10%. Besides, the Ki in assay [4] is recorded as 50.5; in assay [5] it was 0.2; at Acetylcholinesterase, 103.
Turning to `CNC(=O)Oc1ccccc1OC(C)C` [PROPOXUR], the LC50 in the assay on Anopheles gambiae [2] is 39 µg/mL (≈ 186 µM); in the assay on Anopheles gambiae [3], more than 5000 µg/mL.
In the case of `CCCC(C)c1cc(OC(=O)N2CCOCC2)no1` (stereo not drawn), the mortality at 1000 µg/mL in the assay with Anopheles gambiae [1] came out at 10%.
Turning to `Cc1cc(OC(=O)N(C)C)no1`, in the assay with Anopheles gambiae [1], the mortality at 1000 µg/mL was 0%.
Consider `CCC(CC)c1cc(=O)n(C(=O)N(C)C)o1`, for which the LC50 in the assay with Anopheles gambiae [2] came to 38 µg/mL (≈ 168 µM); in the assay on Anopheles gambiae [3], 40 µg/mL (≈ 177 µM).
Regarding `CN(C)C(=O)n1oc(CCC2CC2)cc1=O`, the LC50 in the assay on Anopheles gambiae [2] stood at 133 µg/mL (≈ 593 µM); in the assay on Anopheles gambiae [3], 144 µg/mL (≈ 642 µM).
The like results for `CCC(C)c1cc(OC(=O)N(C)C)no1` (stereo not drawn) were, in that order, 41 µg/mL (≈ 193 µM) and 58 µg/mL (≈ 273 µM).
Turning to `CCCC(C)c1cc(=O)n(C(=O)N2CCOCC2)o1` (stereo not drawn), the mortality at 1000 µg/mL with Anopheles gambiae [1] is 45%.
Take `CNC(=O)Oc1cccc(C(C)(C)C)c1`: the LC50 is 37 µg/mL (≈ 179 µM) with Anopheles gambiae [2] and more than 5000 µg/mL in the assay on Anopheles gambiae [3].
As for `CN(C)C(=O)n1oc(CCC2CCCC2)cc1=O`, in the assay with Anopheles gambiae [1], the mortality at 1000 µg/mL is 0%.
In the case of `CCC(C)n1cc(OC(=O)NC)cn1` (stereo not drawn), the LC50 in the assay with Anopheles gambiae [2] turned out to be 96 µg/mL (≈ 487 µM); in the assay on Anopheles gambiae [3] it was 81 µg/mL (≈ 411 µM).
In the case of `CNC(=O)O/N=C/C(C)(C)SC` [ALDICARB], the LC50 was 70 µg/mL (≈ 368 µM) with Anopheles gambiae [2] and 32 µg/mL (≈ 168 µM) with Anopheles gambiae [3].
In the same order, the values of `CCC(C)c1cc(=O)n(C(=O)N(C)C)o1` (stereo not drawn) are 63 µg/mL (≈ 297 µM) and 129 µg/mL (≈ 608 µM).
`CCCCC(CC)c1cc(OC(=O)N(C)C)no1` (stereo not drawn): in the assay with Anopheles gambiae [1], the mortality at 1000 µg/mL was determined as 0%.
Turning to `CCCC(C)c1cc(OC(=O)N(C)C)no1` (stereo not drawn), the LC50 in the assay on Anopheles gambiae [2] is 234 µg/mL (≈ 1030 µM); in the assay with Anopheles gambiae [3] it was 296 µg/mL (≈ 1310 µM). Moreover, the results for the Ki (in assay [4]; in assay [5]; at Acetylcholinesterase) were 416, 30.6 and 50.9, respectively.
Regarding `CN(C)C(=O)Oc1cc(CCC2CCC2)on1`, the mortality at 1000 µg/mL in the assay with Anopheles gambiae [1] was determined as 40%.
For `CN(C)C(=O)Oc1cc(CC(C)(C)C)on1`, the mortality at 1000 µg/mL in the assay with Anopheles gambiae [1] was 0%. Besides, the results for the Ki (in assay [4]; in assay [5]; at Acetylcholinesterase) were 0.12, 0.05 and 0.44, respectively.
Regarding `CN(C)C(=O)Oc1cc(CCC2CC2)on1`, the figures for the LC50 in the assay with Anopheles gambiae [2] and with Anopheles gambiae [3] were 191 µg/mL (≈ 852 µM) and 198 µg/mL (≈ 883 µM), respectively.
Regarding `CCCC(C)c1cc(=O)n(C(=O)N2CCC2)o1` (stereo not drawn), the mortality at 1000 µg/mL in the assay with Anopheles gambiae [1] was 78%.
In the case of `CN(C)C(=O)n1oc(C2CCCC2)cc1=O`, the LC50 with Anopheles gambiae [2] amounted to 105 µg/mL (≈ 468 µM); with Anopheles gambiae [3], 118 µg/mL (≈ 526 µM).
As for `CC(C)CCc1cc(=O)n(C(=O)N(C)C)o1`, the LC50 was determined as 73 µg/mL (≈ 323 µM) in the assay on Anopheles gambiae [2] and 68 µg/mL (≈ 301 µM) in the assay with Anopheles gambiae [3]. Besides, the Ki is 266 in assay [4], 0.4 in assay [5] and 80.9 on Acetylcholinesterase.
Consider `CN(C)C(=O)n1oc(CC(C)(C)C)cc1=O`, for which the mortality at 1000 µg/mL with Anopheles gambiae [1] is 80%.
Still for that read-out and setting: the figure for `CCC(CC)c1cc(OC(=O)N(C)C)no1` is 70%.
Take `CN(C)C(=O)Oc1cc(C2CCC2)on1`: the LC50 in the assay with Anopheles gambiae [2] is 349 µg/mL (≈ 1660 µM); with Anopheles gambiae [3], 392 µg/mL (≈ 1860 µM).
Turning to `CN(C)C(=O)Oc1cc(C2CCCC2)on1`, the mortality at 1000 µg/mL in the assay on Anopheles gambiae [1] worked out at 60%.
Regarding `CC(C)Cc1cc(=O)n(C(=O)N(C)C)o1`, the LC50 with Anopheles gambiae [2] was found to be 201 µg/mL (≈ 947 µM). The mortality at 200 µg/mL with Anopheles gambiae [7] came out at 25%. Also, the Ki in assay [4] turned out to be 252; in assay [5] it was 0.55; at Acetylcholinesterase, 30.9.
Take `CCC(C)Cc1cc(=O)n(C(=O)N(C)C)o1` (stereo not drawn): the mortality at 1000 µg/mL in the assay on Anopheles gambiae [1] is 0%.
For `CN(C)C(=O)n1oc(C2CCC2)cc1=O`, the LC50 is 79 µg/mL (≈ 376 µM) in the assay with Anopheles gambiae [2] and 74 µg/mL (≈ 352 µM) with Anopheles gambiae [3].
Turning to `CCCC(C)c1cc(OC(=O)N(C)CC)no1` (stereo not drawn), the LC50 came to 410 µg/mL (≈ 1710 µM) in the assay on Anopheles gambiae [2] and 574 µg/mL (≈ 2390 µM) with Anopheles gambiae [3].
`CCCC(C)c1cc(OC(=O)N2CCCC2)no1` (stereo not drawn): in the assay on Anopheles gambiae [1], the mortality at 1000 µg/mL amounted to 0%.
On to `CC(C)c1cc(OC(=O)N(C)C)no1`, for which the LC50 came to 84 µg/mL (≈ 424 µM) in the assay with Anopheles gambiae [2] and 116 µg/mL (≈ 585 µM) in the assay on Anopheles gambiae [3].
In the same order, the values of `CCCC(C)c1cc(=O)n(C(=O)N(C)C)o1` (stereo not drawn) are 153 µg/mL (≈ 676 µM) and 75 µg/mL (≈ 331 µM).
Take `CN(C)C(=O)Oc1cc(C2CC2)on1`: the mortality at 1000 µg/mL in the assay with Anopheles gambiae [1] was 0%.
Take `CC(C)c1cc(=O)n(C(=O)N(C)C)o1`: the 50% lethal concentration (LC50) worked out at 316 µg/mL (≈ 1590 µM) with Anopheles gambiae [2] and 182 µg/mL (≈ 918 µM) with Anopheles gambiae [3].
The like results for `CC(C)Cc1cc(OC(=O)N(C)C)no1` were, in that order, 253 µg/mL (≈ 1190 µM) and 151 µg/mL (≈ 711 µM).
`CN(C)C(=O)n1oc(CCC2CCC2)cc1=O`: the mortality at 1000 µg/mL in the assay on Anopheles gambiae [1] was 30%.
Take `CCCC(C)c1cc(=O)n(C(=O)N2CCCC2)o1` (stereo not drawn): the mortality at 1000 µg/mL in the assay with Anopheles gambiae [1] was found to be 77%.
Still for that read-out and setting: the figure for `Cc1cc(=O)n(C(=O)N(C)C)o1` is 0%.
As for `CNC(=O)Oc1cccc2c1OC(C)(C)O2` [BENDIOCARB], the figures for the LC50 in the assay with Anopheles gambiae [2] and in the assay on Anopheles gambiae [3] were 16 µg/mL (≈ 71.7 µM) and more than 5000 µg/mL, respectively.
The like results for `CCCC(C)c1cc(=O)n(C(=O)N(C)CC)o1` (stereo not drawn) were, in that order, 400 µg/mL (≈ 1660 µM) and 614 µg/mL (≈ 2560 µM).
The like results for `CC(C)CCc1cc(OC(=O)N(C)C)no1` were, in that order, 415 µg/mL (≈ 1830 µM) and 429 µg/mL (≈ 1900 µM).

In general, mortality refers to the share of the test organisms that died. One may read the LC50 as the concentration lethal to half of the exposed cells or organisms.
